The EternaBench riboswitch data

Test system: MS2 coat protein
Test: apparent Kd, MS2 coat protein; higher = weaker binding; RNA-MaP array; FMN 200 µM where present
Method in brief: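 Designs were transcribed by stalled E. coli RNA polymerase on Illumina sequencing-chip clusters. They were titrated with SNAP-549-labelled MS2 coat protein from 0.7 or 1.5 nM, doubling to 3 µM, in 100 mM Tris-HCl pH 7.5, 80 mM KCl, 4 mM MgCl2, BSA, DTT, yeast tRNA and Tween-20, without and then with constant ligand. The apparent Kd is the median of filtered per-cluster fits after normalisation of green signal to red-channel RNA signal and control-cluster median Fmax.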

[1] = designed as: OFF switch for flavin mononucleotide, no ligand
[2] = ligand present: flavin mononucleotide, designed as: OFF switch for flavin mononucleotide
[3] = designed as: ON switch for flavin mononucleotide, no ligand
[4] = ligand present: flavin mononucleotide, designed as: ON switch for flavin mononucleotide

## GUGACGAAUGUAGGAUAUGCUGAGGAUAACUCAGCAGAAGGACAUGAGGAUCACCCAUGUCAUCCUAAUAAUAAAUAACGUCAC
[1]
  apparent Kd: 14.8 nM
[2]
  apparent Kd: 18.8 nM

## GUGCGUGGCUAGGAUAUUGUGGAGUUUAGUCAGCGAGAAGGUGCCACAUGAGGAUCACCCAUGUGGUGUUGCUC
[1]
  apparent Kd: 19.8 nM
[2]
  apparent Kd: 21.7 nM

## AAAGUGUUAGGAUAUGUGAAGGCGUCUGAUAGACGAGGCCUGCAGAAGGGACAUGAGGAUCACCCAUGUAAAAA
[1]
  apparent Kd: 56.8 nM
[2]
  apparent Kd: 26 nM

## UGUGCGUAUGUGAGGAUAUGCUGGUCCUUGGAUCGGCAGAAGGCACAUGAGGAUCACCCAUGUGGUGUCGUACU
[1]
  apparent Kd: 483 nM
[2]
  apparent Kd: 26.6 nM

## AGGAGAAAUGUAGGAUAUGGGCGGAUAUAUGGGCAAAGCGCAUAUAUCCGCCCAGAAGGACAUGAGGAUCACCCAUGUUUCCCU
[1]
  apparent Kd: 11.1 nM
[2]
  apparent Kd: 13.3 nM

## AGGUCAACCACAGGAUAUGGCUAGCAUAGCUAGCCAGAAGGGUGGUCGUAACCAUGUAAAUACAUGAGGAUCACCCAUGUAUCC
[3]
  apparent Kd: 235 nM
[4]
  apparent Kd: 66.5 nM

## GCGUAAUAGGUGUAGCUAGUCAUUCAAGAAGGGUGGAGAACAUGAGGAUCACCCAUGUAGUUUAUACAGGAUAUUGAUAUACGC
[3]
  apparent Kd: 552 nM
[4]
  apparent Kd: 138 nM

## UCUAUGUAAGAGAAGGAGGACUUCAUGAGGAUCACCCAUGUGUUAGUACUUAGGAUAUUUGACAACAUGAGGAUCACCCAUGUC
[3]
  apparent Kd: 65.7 nM
[4]
  apparent Kd: 61.7 nM

## UUGGACGUUGUAGGAUAUGUAGGAUAUUCCUACAUGAGGAUCACCCAUGUUGACAUGGAAGAAGGACAGAAGGACGAUGUCCAU
[3]
  apparent Kd: 277 nM
[4]
  apparent Kd: 5.32 nM

## GUGGUCAGACAUGAGGAUCACCCAUGUGGAAUAAAUAAGGAGAAGGAUAUCGAAUAUAGGAUAUACGAGAAGGUCUGGUUGGUG
[3]
  apparent Kd: 77.3 nM
[4]
  apparent Kd: 83.1 nM

## GAUUUCUAAGGAUAUACUGAUGUUCCUAAGUCUAGCGGCUCACAUGAGGAUCACCCAUGUAGAAGGUGGAGGUU
[1]
  apparent Kd: 27.8 nM
[2]
  apparent Kd: 30.1 nM

## CUGAGCAAUCAAGGAUAUCACGUCGAUUAGACGUGAGAAGGUGAUCAUUACAUGAGGAUCACCCAUGUAUUACAUGGAGCUCAG
[3]
  apparent Kd: 1370 nM
[4]
  apparent Kd: 365 nM

## CAUUAAUUCAUUAUAGUAAUUAUACAGGAUAUGUAACAUGAGGAUCACCCAUGUAUUCUUGGUAAACAGAAGGGUAUUACAAGU
[1]
  apparent Kd: 13.7 nM
[2]
  apparent Kd: 12.8 nM

## GAUACACAUGAGGAUCACCCAUGUUAGGAUAUUAGCGGGAAAGCUGUCAGACAGUCGAUGAGAAGGAACAGGAG
[1]
  apparent Kd: 32.5 nM
[2]
  apparent Kd: 31.6 nM

## UACCCACAUGGGUAGUGGCAGCGUGAGGAUAUGGGUUGGAUACAUGAGGAUCACCCAUGUUCCUCCUAGAAGGCACUUGUAACC
[3]
  apparent Kd: 138 nM
[4]
  apparent Kd: 24.8 nM

## UAAUCUCAGAUAGGAUAUAUAGGAUAACUUAAGACCUAACAUGAGGAUCACCCAUGUGAUUAUUCGUAGAAGGAUCAUUGACCC
[4]
  apparent Kd: 171 nM

## UACAUGAGGAUCACCCAUGUUUUGUCGUGUAUGGUAUUUAUCUAGGAUAUCAAUUGUUUUAUUUAUGAGAAGGAGAAUAUUAAU
[1]
  apparent Kd: 39.3 nM
[2]
  apparent Kd: 35.8 nM

## AUUAUUGACAUAGGAUAUUGUUACAUGAGGAUCACCCAUGUUAUUUGGGAACUAGGAAUAUUUUACAAGAAGGAUGUUGUUACA
[3]
  apparent Kd: 101 nM
[4]
  apparent Kd: 81.3 nM

## AGCGAUGCAGGAUAUCCGCGGCUACACAUGAGGAUCACCCAUGUUAGGGUCGUGUUGCCAGGAGAAGGGCAAGGAU
[1]
  apparent Kd: 28.8 nM
[2]
  apparent Kd: 78.1 nM

## CUUUUGUGAGGAUAUUAGUAGUAAAUGAAUAAAAUUACUACUGAGAAGGCACAUGAGGAUCACCCAUGUUCCUC
[1]
  apparent Kd: 44.1 nM
[2]
  apparent Kd: 493 nM

## GGAGCACACAUUAACAUGAGGAUCACCCAUGUCAAAAGACAUGAGGAUAUGGAUCCGAAAAGGAUCCAGAAGGCAUAGUGCUCC
[3]
  apparent Kd: 301 nM
[4]
  apparent Kd: 15.7 nM

## AAGUUUAACGAAGGAUAUGGUUACAUGAGGAUCACCCAUGUAUUUUUUGUGAUCUUGUUUAAGUUCCAGAAGGUCGUAUACAUA
[1]
  apparent Kd: 95.4 nM
[2]
  apparent Kd: 305 nM

## UUAAUGUGAGGAUAUCAAGUGUGAUAGAGUAAUGGUAAAUAUGAGAAGGCACAUGAGGAUCACCCAUGUUCUUC
[1]
  apparent Kd: 15.7 nM
[2]
  apparent Kd: 17.4 nM

## GCAGGAUAAGUCAGGAUAUACCUAUGGAUACAUAGGUAGAAGGGACAUGAGGAUCACCCAUGUUACUCGCCUGC
[1]
  apparent Kd: 12.6 nM
[2]
  apparent Kd: 23.6 nM

## UAAACAUGAGGAUCACCCAUGUUAUGAUCGGUUGAUGAAUGUGAGGAUAUACUUAAUUUUAUGGAGUAGAAGGCACUGGGUUCU
[3]
  apparent Kd: 29.1 nM
[4]
  apparent Kd: 30 nM

## CGUAUUAAACAAGGAUAUCAUUUGUGUACAAGUUUUACAUGAGGAUCACCCAUGUUAAAUGGUUUUGAGAAGGUGUUUAGAUCG
[3]
  apparent Kd: 35.3 nM
[4]
  apparent Kd: 25.9 nM

## AUUAUUAAAGUGAGGAUAUCUAGAGCCUCGGCUCUAGAGAAGGCACAUGAGGAUCACCCAUGUCUCAAUUAUUA
[1]
  apparent Kd: 19.1 nM
[2]
  apparent Kd: 56.1 nM

## CUUAGACAUGAGGAUCACCCAUGUGAGGAUAUGAUGCGAUCGUCGAAAGACGAUAGCAUCAGAAGGCACAUAUG
[1]
  apparent Kd: 132 nM
[2]
  apparent Kd: 301 nM

## GUGUACAGAGGAUAUACAUGAGCUAGGAAACUAGCAACCUCACAUGAGGAUCACCCAUGUAGAAGGCUGUACAC
[1]
  apparent Kd: 32.7 nM
[2]
  apparent Kd: 25.8 nM

## ACAUGAGAGAUAGGAUAUCUUGUACCUACAUGUGACAUGAGGAUCACCCAUGUGGUAAGUAUGAGGGAGAAGGGUCAGAUAUGU
[3]
  apparent Kd: 57.9 nM
[4]
  apparent Kd: 55.9 nM

## GUGCAUUCGUAGAAGGGUGACAUGAGGAUCACCCAUGUGCGCUGAGCUCAAGAUGCACCAGCGCCACAGGAUAUACGAAGCACC
[3]
  apparent Kd: 54.3 nM
[4]
  apparent Kd: 84 nM

## AGGGCGAAAUGGCUCUAUGAGAUGAGAAGGGUAGGAGGGUGGAAGUACAUGAGGAUCACCCAUGUACAGGAUAUCAUGCCGAUU
[1]
  apparent Kd: 6.42 nM
[2]
  apparent Kd: 6.4 nM

## GCCAACUUAUGAGGAUAUGGCACCUUAUUGGUGCCAGAAGGCAUGUGUAUUCACAUGAGGAUCACCCAUGUAUUAUAGUUGGCA
[3]
  apparent Kd: 498 nM
[4]
  apparent Kd: 48.1 nM

## CGUCUAUGCCAGAAGGCAUGUCAAAAGACAUGAGGAUCACCCAUGUAAAUGAGGAUAUGGCAUAGACGAAAAGUGCGAAAGCAC
[3]
  apparent Kd: 136 nM
[4]
  apparent Kd: 13.6 nM

## GUGGCUAGUGCAGGAUAUCGGCGCGUGUAGUGCCGAGAAGGGCACAUGAGGAUCACCCAUGUGAUCAAUCACUGCUAAGGCCGC
[1]
  apparent Kd: 5.19 nM
[2]
  apparent Kd: 5.37 nM

## AUCCUACAUGAGGAUCACCCAUGUGACGCCUCAAUAGGAUAUGCGUGUGCCUUGGCGCAUGCAGAAGGAUUGAAGC
[3]
  apparent Kd: 285 nM
[4]
  apparent Kd: 48.1 nM

## UGCAUCUGAGGAUAUCACAUGUGGAACAUGAGGAUCACCCAUGUGAUCCACAUGCCGUUGUGAGAAGGCAGUAAAA
[1]
  apparent Kd: 314 nM
[2]
  apparent Kd: 193 nM

## CUUCGUGAUGCAGGAUAUGUUUGCUUUUUGCGCACAGAAGGGCAUCACAUGAGGAUCACCCAUGUGAGUAGAAAACCGUGGAAA
[1]
  apparent Kd: 14.1 nM
[2]
  apparent Kd: 79.3 nM

## GCUGACGAUGUAGGAUAUCAGUAUAAUAAAUACUGAGAAGGACAUGAGGAUCACCCAUGUAAAAUCCCGUCAGCGAGGAAACUC
[1]
  apparent Kd: 17.1 nM
[2]
  apparent Kd: 23.8 nM

## CCUGCACAUGAGGAUCACCCAUGUUAGGAUAUCUCGCCGUCGGCUUGCCGACGGUAUUAGAGAAGGGACAAGGG
[1]
  apparent Kd: 34.7 nM
[2]
  apparent Kd: 45.5 nM

## GGAGGACAUGAGGAUCACCCAUGUGGAUGGGCGCUAGGAUAUGCGAGAGGAUGGAGAGAAGCAGAAGGAGUGGGUU
[3]
  apparent Kd: 150 nM
[4]
  apparent Kd: 107 nM

## GUAGCAUACCGAGGAUAUUCAUAUAAUAAAUAAACAUGAGGAUCACCCAUGUGGCGAAAGCCUAGGGAGAAGGCGGAAUGCUAC
[3]
  apparent Kd: 240 nM
[4]
  apparent Kd: 22.6 nM

## GCCUAACAUGAGGAUCACCCAUGUAGUGGGUUGUUAGGAUAUGGGCGGCGUAACGCUGCACCAGAAGGAAUAGAAG
[3]
  apparent Kd: 865 nM
[4]
  apparent Kd: 504 nM

## UCGGCGCGAGGAUAUACGUUUGCUUUUUGGGAUCGUUGCGUACAUGAGGAUCACCCAUGUAGAAGGCGCGCCGC
[1]
  apparent Kd: 17.6 nM
[2]
  apparent Kd: 73.8 nM

## CUGAGCUGAGGAUAUACAUGAGGAUCACCCAUGUUAAGCAGCUAGCGUAAAAGCAGAUGUAGAAGGCAGUUCGG
[1]
  apparent Kd: 18.9 nM
[2]
  apparent Kd: 20.3 nM

## CUUCUGUGAGGAUAUGUGAACCCGUGCCGAAAGGAUGGGAAACAGAAGGCACAUGAGGAUCACCCAUGUAAAAU
[1]
  apparent Kd: 35.3 nM
[2]
  apparent Kd: 179 nM

## CGGCCGGGUCGAGGAUAUAAGUCUAGGACAUGAGGAUCACCCAUGUAUGUCUUAGAAGGCGACCCGGCCAGCCUGUUACAGGCA
[3]
  apparent Kd: 31.7 nM
[4]
  apparent Kd: 7.21 nM

## GUCAGCUCGUGAGGAUAUACAACCCUGCUUCGGCAGUGUAUUAAGAUCACAUGAGGAUCACCCAUGUAGAAGGCACGAGCUGAU
[1]
  apparent Kd: 10.3 nM
[2]
  apparent Kd: 146 nM
